Results on 13 compounds are retold here after ChEMBL document CHEMBL4715911, “Quest for a potent antimalarial drug lead: Synthesis and evaluation of 6,7-dimethoxyquinazoline-2,4-diamines” (Bioorg Med Chem, 2021).

Some results are limits rather than exact numbers.

Test [1] relates to Plasmodium berghei. The test can be described thus: Antimalarial activity against Plasmodium berghei NK65 infected in ICR mouse assessed as animal mean survival days at 66.3 mg/kg, po qd for 4 days (reference value: 6.2 day). To be noted: time 4 day. Type of test: functional.
The test system of test [2] is Plasmodium berghei. The test can be described thus: Antimalarial activity against Plasmodium berghei NK65 infected in ICR mouse assessed as reduction in parasitemia at 66.3 mg/kg, po qd for 4 days by Diff-Quik staining based microscopic method (reference value: 0%). In kind it is functional. To be noted: 96 h, time 4 day.
For test [3], the system named is Plasmodium berghei. The test can be described thus: Antimalarial activity against Plasmodium berghei NK65 infected in po dosed ICR mouse assessed as increase in mean survival days for administered for 4 days. To be noted: dose 50-100 mg/kg, time 4.0 day. In kind it is functional, organism-based. The method, boiled down: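 Female ICR mice (25–27 g) infected via tail vein with 2×10^7 P. berghei NK65 parasitized RBC. Oral dosing in 0.5% methyl cellulose at 4 h post-infection, then days 1–3. Survival days recorded and mean survival days compared with vehicle controls. Student's t-test and Kaplan-Meier analysis applied. Mice without parasitemia at day 30 counted as cured.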

Test [4] relates to Plasmodium berghei. The test can be described thus: Antimalarial activity against Plasmodium berghei NK65 infected in ICR mouse assessed as animal mean survival days at 114.4 mg/kg, po qd for 4 days (reference value: 6.2 +/- 0.5 day). Type of test: functional. To be noted: time 4 day.
Test [5] relates to Plasmodium berghei. The test can be described thus: Antimalarial activity against Plasmodium berghei NK65 infected in ICR mouse assessed as reduction in parasitemia at 114.4 mg/kg, po qd for 4 days by Diff-Quik staining based microscopic method (reference value: 0%). In kind it is functional. To be noted: 96 h, time 4 day.
Test [6] concerns Plasmodium berghei. The test can be described thus: Antimalarial activity against Plasmodium berghei NK65 infected in ICR mouse assessed as animal mean survival days at 57.2 mg/kg, po qd for 4 days (reference value: 6.2 +/- 0.5 day). In kind it is functional. To be noted: time 4 day.
Test [7] deals with Plasmodium berghei. The test can be described thus: Antimalarial activity against Plasmodium berghei NK65 infected in ICR mouse assessed as parasitemia at 114.4 mg/kg, po qd for 4 days by Diff-Quik staining based microscopic method (reference value: 28.4 +/- 10.2%). To be noted: time 4 day. Type of test: functional.
Test [8] deals with Plasmodium berghei. The test can be described thus: Antimalarial activity against Plasmodium berghei NK65 infected in ICR mouse assessed as reduction in parasitemia at 57.2 mg/kg, po qd for 4 days by Diff-Quik staining based microscopic method (reference value: 0%). Type of test: functional. To be noted: 96 h, time 4 day.
Test [9] has as its system Plasmodium berghei. The test can be described thus: Antimalarial activity against Plasmodium berghei NK65 infected in ICR mouse assessed as parasitemia at 57.2 mg/kg, po qd for 4 days by Diff-Quik staining based microscopic method (reference value: 28.4 +/- 10.2%). In kind it is functional. To be noted: time 4 day.
For test [10], the system named is Plasmodium berghei. The test can be described thus: Antimalarial activity against Plasmodium berghei NK65 infected in ICR mouse assessed as mean survival days at 54.7 mg/kg, po for 4 days (reference value: 6.2 day). To be noted: time 4 day. In kind it is functional.
For test [11], the system named is Plasmodium berghei. The test can be described thus: Antimalarial activity against Plasmodium berghei NK65 infected in ICR mouse assessed as reduction in parasitemia at 54.7 mg/kg, po qd for 4 days by Diff-Quik staining based microscopic method (reference value: 0%). Type of test: functional. To be noted: 96 h, time 4 day.
Test [12] concerns Plasmodium berghei. The test can be described thus: Antimalarial activity against Plasmodium berghei NK65 infected in ICR mouse assessed as reduction in parasitemia at 115 mg/kg, po qd for 4 days by Diff-Quik staining based microscopic method (reference value: 0%). In kind it is functional. To be noted: 96 h, time 4 day.
Test [13] deals with Plasmodium berghei. The test can be described thus: Antimalarial activity against Plasmodium berghei NK65 infected in ICR mouse assessed as parasitemia at 57.5 mg/kg, po qd for 4 days by Diff-Quik staining based microscopic method (reference value: 28.4 +/- 10.2%). In kind it is functional. To be noted: time 4 day.
The test system of test [14] is Plasmodium berghei. The test can be described thus: Antimalarial activity against Plasmodium berghei NK65 infected in ICR mouse assessed as reduction in parasitemia at 57.5 mg/kg, po qd for 4 days by Diff-Quik staining based microscopic method (reference value: 0%). In kind it is functional. To be noted: 96 h, time 4 day.
In test [15] the test system is Plasmodium berghei. The test can be described thus: Antimalarial activity against Plasmodium berghei NK65 infected in ICR mouse assessed as animal mean survival days at 115 mg/kg, po qd for 4 days (reference value: 6.2 +/- 0.5 day). In kind it is functional. To be noted: time 4 day.
Test [16] has as its system Plasmodium berghei. The test can be described thus: Antimalarial activity against Plasmodium berghei NK65 infected in ICR mouse assessed as parasitemia at 115 mg/kg, po qd for 4 days by Diff-Quik staining based microscopic method (reference value: 28.4 +/- 10.2%). In kind it is functional. To be noted: time 4 day.
Test [17] relates to Plasmodium berghei. The test can be described thus: Antimalarial activity against Plasmodium berghei NK65 infected in ICR mouse assessed as animal mean survival days at 57.5 mg/kg, po qd for 4 days (reference value: 6.2 +/-0.5 day). Type of test: functional. To be noted: time 4 day.
For test [18], the system named is Plasmodium berghei. The test can be described thus: Antimalarial activity against Plasmodium berghei NK65 infected in ICR mouse assessed as reduction in parasitemia at 58.4 mg/kg, po qd for 4 days by Diff-Quik staining based microscopic method (reference value: 0%). To be noted: 96 h, time 4 day. Type of test: functional.
Test [19] has as its system Plasmodium berghei. The test can be described thus: Antimalarial activity against Plasmodium berghei NK65 infected in ICR mouse assessed as animal mean survival days at 58.4 mg/kg, po qd for 4 days (reference value: 6.2 day). Type of test: functional. To be noted: time 4 day.
The subject of test [20] is Plasmodium berghei. The test can be described thus: Antimalarial activity against Plasmodium berghei NK65 infected in ICR mouse assessed as parasitemia at 116.4 mg/kg, po qd for 4 days by Diff-Quik staining based microscopic method (reference value: 28.4 +/- 10.2%). Type of test: functional. To be noted: time 4 day.
The subject of test [21] is Plasmodium berghei. The test can be described thus: Antimalarial activity against Plasmodium berghei NK65 infected in ICR mouse assessed as animal mean survival days at 58.2 mg/kg, po qd for 4 days (reference value: 6.2 +/-0.5 day). In kind it is functional. To be noted: time 4 day.
Test [22] relates to Plasmodium berghei. The test can be described thus: Antimalarial activity against Plasmodium berghei NK65 infected in ICR mouse assessed as reduction in parasitemia at 116.4 mg/kg, po qd for 4 days by Diff-Quik staining based microscopic method (reference value: 0%). To be noted: 96 h, time 4 day. Type of test: functional.
Test [23] deals with Plasmodium berghei. The test can be described thus: Antimalarial activity against Plasmodium berghei NK65 infected in ICR mouse assessed as reduction in parasitemia at 58.2 mg/kg, po qd for 4 days by Diff-Quik staining based microscopic method (reference value: 0%). In kind it is functional. To be noted: 96 h, time 4 day.
The test system of test [24] is Plasmodium berghei. The test can be described thus: Antimalarial activity against Plasmodium berghei NK65 infected in ICR mouse assessed as animal mean survival days at 116.4 mg/kg, po qd for 4 days (reference value: 6.2 +/- 0.5 day). In kind it is functional. To be noted: time 4 day.
Test [25] deals with Plasmodium berghei. The test can be described thus: Antimalarial activity against Plasmodium berghei NK65 infected in ICR mouse assessed as parasitemia at 58.2 mg/kg, po qd for 4 days by Diff-Quik staining based microscopic method (reference value: 28.4 +/- 10.2%). In kind it is functional. To be noted: time 4 day.
Test [26] has as its system Plasmodium berghei. The test can be described thus: Antimalarial activity against Plasmodium berghei NK65 infected in ICR mouse assessed as animal mean survival days at 63.7 mg/kg, po qd for 4 days (reference value: 6.2 day). Type of test: functional. To be noted: time 4 day.
The test system of test [27] is Plasmodium berghei. The test can be described thus: Antimalarial activity against Plasmodium berghei NK65 infected in ICR mouse assessed as reduction in parasitemia at 63.7 mg/kg, po qd for 4 days by Diff-Quik staining based microscopic method (reference value: 0%). Type of test: functional. To be noted: 96 h, time 4 day.
For test [28], the system named is Plasmodium berghei. The test can be described thus: Antimalarial activity against Plasmodium berghei NK65 infected in ICR mouse assessed as reduction in parasitemia at 59 mg/kg, po qd for 4 days by Diff-Quik staining based microscopic method (reference value: 0%). In kind it is functional. To be noted: 96 h, time 4 day.
The subject of test [29] is Plasmodium berghei. The test can be described thus: Antimalarial activity against Plasmodium berghei NK65 infected in ICR mouse assessed as animal mean survival days at 59 mg/kg, po qd for 4 days (reference value: 6.2 day). In kind it is functional. To be noted: time 4 day.
The subject of test [30] is Plasmodium berghei. The test can be described thus: Antimalarial activity against Plasmodium berghei NK65 infected in ICR mouse assessed as reduction in parasitemia at 57 mg/kg, po qd for 4 days by Diff-Quik staining based microscopic method (reference value: 0%). To be noted: 96 h, time 4 day. In kind it is functional.
Test [31] concerns Plasmodium berghei. The test can be described thus: Antimalarial activity against Plasmodium berghei NK65 infected in ICR mouse assessed as animal mean survival days at 57 mg/kg, po qd for 4 days (reference value: 6.2 day). Type of test: functional. To be noted: time 4 day.

For the compound `COc1cc2nc(Nc3ccncc3)nc(NCc3cccnc3)c2cc1OC.Cl.Cl`, in the test on Plasmodium berghei [1], the MSD worked out at 8.7 days. The inhibition in vivo at 66.3 mg/kg in the test with Plasmodium berghei [2] turned out to be 27.1%.

As to `COc1cc2nc(N3CCCC3)nc(NC(C)c3ccccc3)c2cc1OC` (configuration not stated), the Activity entry with Plasmodium berghei [3] was “Dose dependent effect”.

As to `COc1cc2nc(N3CCCC3)nc(NC(C)c3ccccc3)c2cc1OC.Cl` (configuration not stated), the MSD with Plasmodium berghei [4] turned out to be 28.2 days; in the test with Plasmodium berghei [6], 12 days. Moreover, in the test on Plasmodium berghei [5], the inhibition in vivo at 114.4 mg/kg was above 99%. Besides, the Activity is on record as 0% in the test with Plasmodium berghei [7] and 2% in the test with Plasmodium berghei [9]. Besides, the inhibition in vivo at 57.2 mg/kg in the test on Plasmodium berghei [8] was determined as 92.1%.

For `COc1cc2nc(Nc3ccncc3)nc(Nc3ccccc3C)c2cc1OC.Cl`, the MSD in the test on Plasmodium berghei [10] worked out at 7.3 days. For the same compound, the inhibition in vivo at 54.7 mg/kg in the test with Plasmodium berghei [11] was 60.8%.

For the compound `COc1cc2nc(N3CCCC3)nc(Nc3ccccc3C)c2cc1OC.Cl`, in the test with Plasmodium berghei [12], the inhibition in vivo at 115 mg/kg was found to be 63.8%. Also, the Activity is given as 14.7% in the test with Plasmodium berghei [13] and 11.6% in the test with Plasmodium berghei [16]. In addition, the inhibition in vivo at 57.5 mg/kg in the test on Plasmodium berghei [14] came to 53.9%. Moreover, the MSD worked out at 14.5 days in the test on Plasmodium berghei [15] and 7 days with Plasmodium berghei [17].

Consider `CCNc1nc(Nc2ccncc2)nc2cc(OC)c(OC)cc12.Cl`, for which the inhibition in vivo at 58.4 mg/kg in the test with Plasmodium berghei [18] was 1%. In the test with Plasmodium berghei [19], the MSD was 7 days.

With `CCCCNc1nc(N2CCCC2)nc2cc(OC)c(OC)cc12.Cl`, the Activity in the test with Plasmodium berghei [20] is 0%; in the test with Plasmodium berghei [25], 1.5%. Moreover, the MSD came to 17.5 days in the test on Plasmodium berghei [21] and 11.6 days in the test with Plasmodium berghei [24]. The inhibition in vivo at 116.4 mg/kg in the test with Plasmodium berghei [22] is above 99%. In addition, the inhibition in vivo at 58.2 mg/kg in the test on Plasmodium berghei [23] was 95.5%.

Consider `COc1cc2nc(Nc3ccncc3)nc(NC(C)c3ccccc3)c2cc1OC.Cl.Cl` (configuration not stated), for which the MSD in the test on Plasmodium berghei [26] turned out to be 8.3 days. Also, in the test on Plasmodium berghei [27], the inhibition in vivo at 63.7 mg/kg is 6.6%.

For the compound `COc1cc2nc(Nc3ccncc3)nc(NCc3ccncc3)c2cc1OC.Cl.Cl`, the MSD in the test with Plasmodium berghei [1] was found to be 7.7 days. Further, the inhibition in vivo at 66.3 mg/kg in the test on Plasmodium berghei [2] was found to be 29.4%.

Turning to `CCCCCCCCNc1nc(Nc2ccncc2)nc2cc(OC)c(OC)cc12.Cl`, in the test with Plasmodium berghei [18], the inhibition in vivo at 58.4 mg/kg was found to be 54.8%. In addition, the MSD in the test with Plasmodium berghei [19] came to 7.3 days.

For `COc1cc2nc(N3CCCC3)nc(NCc3cccnc3)c2cc1OC.Cl`, in the test on Plasmodium berghei [28], the inhibition in vivo at 59 mg/kg stood at 80.3%. The MSD in the test with Plasmodium berghei [29] was found to be 8 days.

On to `CCCCCCCCNc1nc(N2CCCC2)nc2cc(OC)c(OC)cc12.Cl`, for which the inhibition in vivo at 57 mg/kg in the test with Plasmodium berghei [30] was 48.8%. Further, the MSD with Plasmodium berghei [31] turned out to be 6.7 days.

In the case of `COc1cc2nc(Nc3ccncc3)nc(NC(C)C)c2cc1OC.Cl.Cl`, the MSD in the test on Plasmodium berghei [21] worked out at 8.3 days. For the same compound, the inhibition in vivo at 58.2 mg/kg in the test on Plasmodium berghei [23] worked out at 39.5%.

What is called inhibition in vivo is the drop in the measured response relative to a control, in per cent.
